Data as given in ChEMBL document CHEMBL1155815, “Design, synthesis, and biological evaluation of Mannich bases of heterocyclic chalcone analogs as cytotoxic agents” (Bioorg Med Chem, 2008).
Converted amounts (≈) assume the structure as drawn. The source made the active and inactive calls. The rule behind the calls is not given here.

What was measured:
Assay type in all cases: functional, cell-based
MCF7 = test: Cytotoxicity against human MCF7 cells after 3 days by SRB assay; conditions: for EC50: MCF7, 72 h
Method in brief: (§1)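 Cells grown in RPMI-1640 with HEPES, 0.25% sodium bicarbonate, 10% FBS and kanamycin. Freshly trypsinized cells were seeded at 1500–7500 per well and compounds added from DMSO-diluted stock. After 3 days, attached cells were fixed with cold 50% TCA, stained with 0.4% SRB, and absorbance read after dye solubilization. EC50 = 50% growth reduction, averaged over ≥3 independent determinations.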

KB [1] = test: Cytotoxicity against vinblastine-resistant human KB cells after 3 days by SRB assay; conditions: in the assay text read “vincristine-resistant” for “vinblastine-resistant”; for EC50: 72 h; method in brief: as §1
PC-3 = test: Cytotoxicity against human PC3 cells after 3 days by SRB assay; conditions: for EC50: PC-3, 72 h; method in brief: as §1
KB [2] = test: Cytotoxicity against human KB cells after 3 days by SRB assay; conditions: for EC50: 72 h; method in brief: as §1

## COc1cc(O)c(C(=O)/C=C/c2ccccc2)cc1CN1CCOCC1
MCF7
  EC50: 0.03 µg/mL (≈ 0.0849 µM)
KB [1]
  EC50: 3.5 µg/mL (≈ 9.9 µM)
PC-3
  EC50: 0.78 µg/mL (≈ 2.21 µM)
KB [2]
  EC50: 14.9 µg/mL (≈ 42.2 µM)

## Cc1ccsc1/C=C/C(=O)c1cccc(O)c1CN1CCOCC1
MCF7
  EC50: 1.12 µg/mL (≈ 3.26 µM)
KB [1]
  EC50: 1.64 µg/mL (≈ 4.78 µM)
PC-3
  EC50: 2.73 µg/mL (≈ 7.95 µM)
KB [2]
  EC50: 5.7 µg/mL (≈ 16.6 µM)

## O=C(/C=C/c1ccncc1)c1ccc(CN2CCOCC2)c(O)c1
MCF7
  EC50: 1.23 µg/mL (≈ 3.79 µM)
KB [1]
  EC50: 2.62 µg/mL (≈ 8.08 µM)
PC-3
  EC50: 1.87 µg/mL (≈ 5.76 µM)
KB [2]
  EC50: 1.95 µg/mL (≈ 6.01 µM)

## COc1ccc(/C=C/C(=O)c2ccco2)c(CN2CCCCC2)c1O
MCF7
  EC50: 0.47 µg/mL (≈ 1.38 µM)
KB [1]
  EC50: 2.61 µg/mL (≈ 7.64 µM)
PC-3
  EC50: 3.07 µg/mL (≈ 8.99 µM)
KB [2]
  EC50: 5.18 µg/mL (≈ 15.2 µM)

## O=C(/C=C/c1ccco1)c1cccc(O)c1CN1CCOCC1
MCF7
  EC50: 4.7 µg/mL (≈ 15 µM)
KB [1]
  EC50: 5.77 µg/mL (≈ 18.4 µM)
PC-3
  EC50: 3.8 µg/mL (≈ 12.1 µM)
KB [2]
  EC50: 5.63 µg/mL (≈ 18 µM)

## CC(C)Oc1cc(O)c(C(=O)/C=C/c2cccs2)cc1CN1CCOCC1
MCF7
  EC50: 0.24 µg/mL (≈ 0.619 µM)
KB [1]
  EC50: 5.02 µg/mL (≈ 13 µM)
PC-3
  EC50: 4.04 µg/mL (≈ 10.4 µM)
KB [2]
  EC50: 9.44 µg/mL (≈ 24.4 µM)

## COc1ccc(/C=C/C(=O)c2cccnc2)c(CN2CCCCC2)c1O
MCF7
  EC50: 0.3 µg/mL (≈ 0.851 µM)
KB [1]
  EC50: 2.64 µg/mL (≈ 7.49 µM)
PC-3
  EC50: 6.77 µg/mL (≈ 19.2 µM)
KB [2]
  EC50: 6.14 µg/mL (≈ 17.4 µM)

## COc1cc(O)c(C(=O)/C=C/c2cccnc2)cc1CN1CCOCC1
MCF7
  EC50: 0.1 µg/mL (≈ 0.282 µM)
KB [1]
  EC50: 4.64 µg/mL (≈ 13.1 µM)
PC-3
  EC50: 0.84 µg/mL (≈ 2.37 µM)
KB [2]
  Activity: inactive

## O=C(/C=C/c1ccccn1)c1cc(CN2CCOCC2)c(O)c(CN2CCOCC2)c1
MCF7
  EC50: 1.34 µg/mL (≈ 3.16 µM)
KB [1]
  EC50: 2.27 µg/mL (≈ 5.36 µM)
PC-3
  EC50: 1.72 µg/mL (≈ 4.06 µM)
KB [2]
  EC50: 2.31 µg/mL (≈ 5.45 µM)

## O=C(/C=C/c1cccs1)c1cccc(O)c1CN1CCOCC1
MCF7
  EC50: 1.66 µg/mL (≈ 5.04 µM)
KB [1]
  EC50: 2.15 µg/mL (≈ 6.53 µM)
PC-3
  EC50: 1.09 µg/mL (≈ 3.31 µM)
KB [2]
  EC50: 2.84 µg/mL (≈ 8.62 µM)

## O=C(/C=C/c1cccnc1)c1ccc(CN2CCOCC2)c(O)c1
MCF7
  EC50: 0.67 µg/mL (≈ 2.07 µM)
KB [1]
  EC50: 1.17 µg/mL (≈ 3.61 µM)
PC-3
  EC50: 0.9 µg/mL (≈ 2.77 µM)
KB [2]
  EC50: 2.17 µg/mL (≈ 6.69 µM)

## CCOc1cc(O)c(C(=O)/C=C/c2ccccn2)cc1CN1CCOCC1
MCF7
  EC50: 4.13 µg/mL (≈ 11.2 µM)
KB [1]
  EC50: 5.55 µg/mL (≈ 15.1 µM)
PC-3
  EC50: 3.14 µg/mL (≈ 8.52 µM)
KB [2]
  EC50: 5.72 µg/mL (≈ 15.5 µM)

## O=C(/C=C/c1ccncc1)c1ccc(O)c(CN2CCOCC2)c1
MCF7
  EC50: 0.15 µg/mL (≈ 0.462 µM)
KB [1]
  EC50: 0.41 µg/mL (≈ 1.26 µM)
PC-3
  EC50: 0.1 µg/mL (≈ 0.308 µM)
KB [2]
  EC50: 0.74 µg/mL (≈ 2.28 µM)

## O=C(/C=C/c1ccccc1)c1cccc(O)c1CN1CCOCC1
MCF7
  EC50: 0.28 µg/mL (≈ 0.866 µM)
KB [1]
  EC50: 0.36 µg/mL (≈ 1.11 µM)
PC-3
  EC50: 0.33 µg/mL (≈ 1.02 µM)
KB [2]
  EC50: 0.83 µg/mL (≈ 2.57 µM)

## O=C(/C=C/c1cccs1)c1ccc(O)c(CN2CCOCC2)c1
MCF7
  EC50: 5.62 µg/mL (≈ 17.1 µM)
KB [1]
  EC50: 2.58 µg/mL (≈ 7.83 µM)
PC-3
  EC50: 6.49 µg/mL (≈ 19.7 µM)
KB [2]
  EC50: 5.14 µg/mL (≈ 15.6 µM)

## COc1cc(O)c(C(=O)/C=C/c2ccco2)cc1CN1CCOCC1
MCF7
  EC50: 1.51 µg/mL (≈ 4.4 µM)
KB [1]
  EC50: 8.12 µg/mL (≈ 23.6 µM)
PC-3
  EC50: 16.8 µg/mL (≈ 48.9 µM)
KB [2]
  EC50: 13.5 µg/mL (≈ 39.4 µM)

## CCOc1cc(O)c(C(=O)/C=C/c2ccc(C)o2)cc1CN1CCOCC1
MCF7
  Activity: inactive
KB [1]
  Activity: inactive
PC-3
  Activity: inactive
KB [2]
  Activity: inactive

## CC(C)Oc1ccc(C(=O)/C=C/c2cccs2)c(O)c1CN1CCOCC1
MCF7
  EC50: 0.66 µg/mL (≈ 1.7 µM)
KB [1]
  EC50: 1.45 µg/mL (≈ 3.74 µM)
PC-3
  EC50: 2.8 µg/mL (≈ 7.23 µM)
KB [2]
  EC50: 5.12 µg/mL (≈ 13.2 µM)

## O=C(/C=C/c1ccco1)c1ccc(O)c(CN2CCOCC2)c1
MCF7
  EC50: 4.87 µg/mL (≈ 15.5 µM)
KB [1]
  EC50: 3.27 µg/mL (≈ 10.4 µM)
PC-3
  EC50: 7.43 µg/mL (≈ 23.7 µM)
KB [2]
  EC50: 6.12 µg/mL (≈ 19.5 µM)

## O=C(/C=C/c1ccccn1)c1ccc(O)c(CN2CCOCC2)c1O
MCF7
  EC50: 0.08 µg/mL (≈ 0.235 µM)
KB [1]
  EC50: 0.8 µg/mL (≈ 2.35 µM)
PC-3
  EC50: 0.95 µg/mL (≈ 2.79 µM)
KB [2]
  EC50: 1.54 µg/mL (≈ 4.52 µM)

## COc1ccc(/C=C/C(=O)c2cc(CN3CCOCC3)c(OC)cc2O)cc1
MCF7
  EC50: 2.74 µg/mL (≈ 7.15 µM)
KB [1]
  EC50: 6.58 µg/mL (≈ 17.2 µM)
PC-3
  EC50: 8.11 µg/mL (≈ 21.2 µM)
KB [2]
  EC50: 9.6 µg/mL (≈ 25 µM)

## CCOc1cc(O)c(C(=O)/C=C/c2sccc2C)cc1CN1CCOCC1
MCF7
  Activity: inactive
KB [1]
  Activity: inactive
PC-3
  Activity: inactive
KB [2]
  Activity: inactive

## O=C(/C=C/c1ccccc1)c1ccc(O)c(CN2CCOCC2)c1
MCF7
  EC50: 0.15 µg/mL (≈ 0.464 µM)
KB [1]
  EC50: 0.69 µg/mL (≈ 2.13 µM)
PC-3
  EC50: 0.18 µg/mL (≈ 0.557 µM)
KB [2]
  EC50: 2.11 µg/mL (≈ 6.52 µM)

## COc1ccc(C(=O)/C=C/c2ccccn2)c(O)c1CN1CCOCC1
MCF7
  EC50: 0.25 µg/mL (≈ 0.705 µM)
KB [1]
  EC50: 1.13 µg/mL (≈ 3.19 µM)
PC-3
  EC50: 10.5 µg/mL (≈ 29.7 µM)
KB [2]
  EC50: 3.41 µg/mL (≈ 9.62 µM)

## CCOc1cc(O)c(C(=O)/C=C/c2ccco2)cc1CN1CCOCC1
MCF7
  EC50: 20 µg/mL (≈ 56 µM)
KB [1]
  Activity: inactive
PC-3
  Activity: inactive
KB [2]
  Activity: inactive

## O=C(/C=C/c1cccnc1)c1ccc(O)c(CN2CCOCC2)c1
MCF7
  EC50: 0.29 µg/mL (≈ 0.894 µM)
KB [1]
  EC50: 0.69 µg/mL (≈ 2.13 µM)
PC-3
  EC50: 0.68 µg/mL (≈ 2.1 µM)
KB [2]
  EC50: 2.11 µg/mL (≈ 6.5 µM)

## COc1ccc(/C=C/C(=O)c2cccc(C)c2)c(CN2CCOCC2)c1O
MCF7
  EC50: 0.42 µg/mL (≈ 1.14 µM)
KB [1]
  EC50: 0.6 µg/mL (≈ 1.63 µM)
PC-3
  EC50: 0.66 µg/mL (≈ 1.8 µM)
KB [2]
  EC50: 1.12 µg/mL (≈ 3.05 µM)

## Cc1ccsc1/C=C/C(=O)c1cc(CN2CCOCC2)c(O)c(CN2CCOCC2)c1
MCF7
  EC50: 16.2 µg/mL (≈ 36.6 µM)
KB [1]
  EC50: 12 µg/mL (≈ 27.1 µM)
PC-3
  EC50: 12.1 µg/mL (≈ 27.3 µM)
KB [2]
  EC50: 9.92 µg/mL (≈ 22.4 µM)

## O=C(/C=C/c1ccccn1)c1ccc(CN2CCOCC2)c(O)c1
MCF7
  EC50: 0.43 µg/mL (≈ 1.33 µM)
KB [1]
  EC50: 0.68 µg/mL (≈ 2.1 µM)
PC-3
  EC50: 0.83 µg/mL (≈ 2.56 µM)
KB [2]
  EC50: 1.3 µg/mL (≈ 4.01 µM)

## CC(C)=CCOc1ccc(C(=O)/C=C/c2sccc2C)c(O)c1CN1CCOCC1
MCF7
  EC50: 3.19 µg/mL (≈ 7.46 µM)
KB [1]
  EC50: 7.21 µg/mL (≈ 16.9 µM)
PC-3
  Activity: inactive
KB [2]
  EC50: 8.43 µg/mL (≈ 19.7 µM)

## COc1cc(O)c(C(=O)/C=C/c2cccs2)cc1CN1CCOCC1
MCF7
  EC50: 3.12 µg/mL (≈ 8.68 µM)
KB [1]
  EC50: 6.25 µg/mL (≈ 17.4 µM)
PC-3
  EC50: 6.6 µg/mL (≈ 18.4 µM)
KB [2]
  EC50: 7.75 µg/mL (≈ 21.6 µM)

## O=C(/C=C/c1ccccn1)c1ccc(O)c(CN2CCOCC2)c1
MCF7
  EC50: 0.12 µg/mL (≈ 0.37 µM)
KB [1]
  EC50: 0.3 µg/mL (≈ 0.925 µM)
PC-3
  EC50: 0.31 µg/mL (≈ 0.956 µM)
KB [2]
  EC50: 0.73 µg/mL (≈ 2.25 µM)

## O=C(/C=C/c1ccccn1)c1ccc(CN2CCOCC2)c(O)c1CN1CCOCC1
MCF7
  EC50: 0.46 µg/mL (≈ 1.09 µM)
KB [1]
  EC50: 0.71 µg/mL (≈ 1.68 µM)
PC-3
  EC50: 0.44 µg/mL (≈ 1.04 µM)
KB [2]
  EC50: 0.82 µg/mL (≈ 1.94 µM)

## COc1ccc(/C=C/C(=O)c2cccs2)c(CN2CCCCC2)c1O
MCF7
  EC50: 0.11 µg/mL (≈ 0.308 µM)
KB [1]
  EC50: 2.09 µg/mL (≈ 5.85 µM)
PC-3
  EC50: 2.02 µg/mL (≈ 5.65 µM)
KB [2]
  EC50: 2.93 µg/mL (≈ 8.2 µM)

## CCOc1cc(O)c(C(=O)/C=C/c2ccccc2)cc1CN1CCOCC1
MCF7
  EC50: 5.24 µg/mL (≈ 14.3 µM)
KB [1]
  EC50: 9.92 µg/mL (≈ 27 µM)
PC-3
  EC50: 6.72 µg/mL (≈ 18.3 µM)
KB [2]
  Activity: inactive

## CCOc1cc(O)c(C(=O)/C=C/c2cccnc2)cc1CN1CCOCC1
MCF7
  EC50: 10.6 µg/mL (≈ 28.8 µM)
KB [1]
  Activity: inactive
PC-3
  Activity: inactive
KB [2]
  Activity: inactive
